According to publication PMC10472104 (Clinical Cancer Research, 2023):
Entries after “also recorded” stand apart in the source; their conditions may differ.

Legend:
Format in all cases: cell-based, human
γH2AX in TC32 cells = assay: γH2AX expression by Western blotting; details: TC32, 24 hours
Method in brief: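 Cells grown to 70–80% confluency in six-well plates, settled overnight, serum-starved 24 h, then given DMSO or increasing concentrations of test compound for 24 h. Lysates were transferred to nitrocellulose and blocked. Blots were probed overnight at 4°C with rabbit anti-phospho-H2AX (Ser139) and anti-total H2AX, then 1 h at room temperature with IRDye800CW anti-rabbit, and scanned on an Odyssey imager.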

γH2AX in CHLA10 cells = assay: γH2AX expression by Western blotting; details: CHLA10, 24 hours
[1] = system: γH2AX foci in CHLA10 cells; assay: γH2AX foci by immunofluorescence and confocal microscopy; details: CHLA10, increasing doses, 24 hours
Method in brief: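 Cells were fixed in 4% paraformaldehyde 30 min at room temperature and permeabilized with 0.5% Triton-X. They were probed overnight at 4°C with rabbit anti-phospho-H2AX (Ser139), then Alexa Fluor 488 anti-rabbit, and DAPI-mounted. Foci were counted from confocal images.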

TC32 cells = assay: Cell-cycle analysis; details: TC32 (Fig. 3A)
CHLA10 cells = assay: Cell-cycle analysis; details: CHLA10 (Fig. 3B)
[2] = system: TC32 and CHLA10 spheroids; assay: 3D spheroid assays, comparison across both models; details: 4 days

## O=C(c1cc(Cc2n[nH]c(=O)c3ccccc23)ccc1F)N1CCN(C(=O)C2CC2)CC1 [olaparib]
γH2AX in TC32 cells
  γH2AX expression with increasing doses: induced γH2AX expression in a dose-dependent manner
γH2AX in CHLA10 cells
  γH2AX expression with increasing doses: induced γH2AX expression in a dose-dependent manner
[1]
  γH2AX foci formation: dose-dependent γH2AX foci formation

## O=C(CCCCCCC(=O)Nc1ccccc1)NO [vorinostat]
TC32 cells
  cell-cycle arrest induced: G0/G1 cell-cycle arrest
CHLA10 cells
  cell-cycle arrest induced: G0/G1 cell-cycle arrest
γH2AX in TC32 cells
  γH2AX expression with increasing doses: induced γH2AX expression in a dose-dependent manner
γH2AX in CHLA10 cells
  γH2AX expression with increasing doses: induced γH2AX expression in a dose-dependent manner
[1]
  γH2AX foci formation: milder DNA damage foci formation

## Cn1ncnc1[C@H]1c2n[nH]c(=O)c3cc(F)cc(c23)N[C@@H]1c1ccc(F)cc1 [talazoparib]
[2]
  spheroid activity compared with kt-3283: equivalent activity; also recorded: equivalent efficacy
